Assay results reported in ChEMBL document CHEMBL6153131, “Rational Design and Optimization of a Potent IDO1 Proteolysis Targeting Chimera (PROTAC)” (J Med Chem, 2025).

Experiments:
[1] = target: T1, Protein cereblon/Indoleamine 2,3-dioxygenase 1 (Homo sapiens, UniProt P14902+Q96SW2); test: (§1) PROTAC activity at CRBN/N-terminal HiBiT-tagged IDO1 (unknown origin) transfected in human U87 cells assessed as induction of IDO1 degradation pretreated with IFN-gamma for 24 hrs followed by compound addition and measured after 24 hrs by Nano-Glo HiBiT assay; assay type: cell-based
Summary of the method: (§2)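 U87 cells carrying HiBiT knocked in by CRISPR/Cas9 at the IDO1 N-terminus, treated for 24 h. Degradation read as loss of luminescence. DC50 fitted from the lowest concentration up to maximal degradation, excluding hook-effect points; triplicate mean ± SD.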
Target sequence in this assay (P14902 whole entry): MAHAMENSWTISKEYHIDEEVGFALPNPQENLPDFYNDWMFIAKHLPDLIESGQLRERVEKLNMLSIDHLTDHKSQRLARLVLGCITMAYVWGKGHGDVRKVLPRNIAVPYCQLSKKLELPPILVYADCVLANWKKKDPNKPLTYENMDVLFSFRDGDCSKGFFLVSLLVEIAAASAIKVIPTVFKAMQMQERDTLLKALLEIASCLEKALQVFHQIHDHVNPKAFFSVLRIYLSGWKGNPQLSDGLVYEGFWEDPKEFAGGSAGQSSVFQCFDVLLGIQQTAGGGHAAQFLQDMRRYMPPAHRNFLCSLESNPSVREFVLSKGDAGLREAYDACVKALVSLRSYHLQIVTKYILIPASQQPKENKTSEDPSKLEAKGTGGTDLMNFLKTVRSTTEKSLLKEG
Target sequence in this assay (Q96SW2 whole entry): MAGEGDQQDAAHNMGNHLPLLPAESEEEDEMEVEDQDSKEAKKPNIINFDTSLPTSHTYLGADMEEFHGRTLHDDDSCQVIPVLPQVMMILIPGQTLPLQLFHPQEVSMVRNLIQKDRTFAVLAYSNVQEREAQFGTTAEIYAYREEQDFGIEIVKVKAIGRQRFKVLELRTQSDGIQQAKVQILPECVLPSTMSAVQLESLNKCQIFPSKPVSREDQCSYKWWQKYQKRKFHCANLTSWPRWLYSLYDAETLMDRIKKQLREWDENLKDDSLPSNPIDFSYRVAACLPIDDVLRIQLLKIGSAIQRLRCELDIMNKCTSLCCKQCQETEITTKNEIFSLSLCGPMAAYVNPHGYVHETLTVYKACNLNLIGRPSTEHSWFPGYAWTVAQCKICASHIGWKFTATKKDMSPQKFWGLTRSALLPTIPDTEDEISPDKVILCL

[2] = target: T1, Protein cereblon/Indoleamine 2,3-dioxygenase 1; test: as §1, with “degradation by measuring maximum efficacy” for “degradation”, “assay relative to control” for “assay”; assay type: cell-based; summary of the method: as §2
Target sequence in this assay (P14902 whole entry, looked up): as the sequence (P14902 whole entry) above
Target sequence in this assay (Q96SW2 whole entry, looked up): as the sequence (Q96SW2 whole entry) above

| Compound | DC50 [1] | Emax [2] |
| --- | --- | --- |
| C[C@@H](C(=O)Nc1ccc(OC2CCN(C(=O)CCOCCOCCNc3ccc4c(c3)C(=O)N(C3CCC(=O)NC3=O)C4=O)CC2)cc1)[C@H]1CC[C@@H](c2ccnc3ccc(F)cc32)CC1 (stereo not given in full) | > 10 µM | < 10% |
| C[C@@H](C(=O)Nc1ccc(OC2CCN(C(=O)CN3CCC(CN4CCN(c5cccc6c5C(=O)N(C5CCC(=O)NC5=O)C6=O)CC4)CC3)CC2)cc1)[C@H]1CC[C@@H](c2ccnc3ccc(F)cc32)CC1 (stereo not given in full) | > 10 µM | < 10% |
| C[C@@H](C(=O)Nc1ccc(OC2CCN(C(=O)CCOCCN3CCN(c4ccc5c(c4)C(=O)N(C4CCC(=O)NC4=O)C5=O)CC3)CC2)cc1)[C@H]1CC[C@@H](c2ccnc3ccc(F)cc32)CC1 (stereo not given in full) | > 10 µM | < 10% |
| C[C@@H](C(=O)Nc1ccc(Cl)c(OC2CCN(C(=O)CN3CCC(CN4CCN(c5cccc6c5C(=O)N(C5CCC(=O)NC5=O)C6=O)CC4)CC3)CC2)c1)[C@H]1CC[C@@H](c2ccnc3ccc(F)cc32)CC1 (stereo not given in full) | > 10 µM | < 10% |
| C[C@@H](C(=O)Nc1ccc(OC2CCN(C(=O)CCOCCN3CCN(c4cccc5c4C(=O)N(C4CCC(=O)NC4=O)C5=O)CC3)CC2)cc1)[C@H]1CC[C@@H](c2ccnc3ccc(F)cc32)CC1 (stereo not given in full) | > 10 µM | < 10% |
| C[C@@H](C(=O)Nc1ccc(Cl)c(OC2CCN(C(=O)CCOCCN3CCN(c4cccc5c4C(=O)N(C4CCC(=O)NC4=O)C5=O)CC3)CC2)c1)[C@H]1CC[C@@H](c2ccnc3ccc(F)cc32)CC1 (stereo not given in full) | > 10 µM | < 10% |
| C[C@@H](C(=O)Nc1ccc(Cl)c(OC2CCN(C(=O)CCOCCN3CCN(c4ccc5c(c4)C(=O)N(C4CCC(=O)NC4=O)C5=O)CC3)CC2)c1)[C@H]1CC[C@@H](c2ccnc3ccc(F)cc32)CC1 (stereo not given in full) | > 10 µM | < 10% |
| C[C@@H](C(=O)Nc1ccc(Cl)c(OC2CCN(C(=O)CCOCCOCCNc3cccc4c3C(=O)N(C3CCC(=O)NC3=O)C4=O)CC2)c1)[C@H]1CC[C@@H](c2ccnc3ccc(F)cc32)CC1 (stereo not given in full) | > 10 µM | < 10% |

More lines, now with the values ahead:

| DC50 [1] | Emax [2] | Compound |
| --- | --- | --- |
| 0.034 µM | 21% | C[C@@H](C(=O)Nc1ccc(OC2CCN(C(=O)CN3CCC(N4CCN(c5ccc6c(c5)C(=O)N(C5CCC(=O)NC5=O)C6=O)CC4)CC3)CC2)cc1)[C@H]1CC[C@@H](c2ccnc3ccc(F)cc32)CC1 (stereo not given in full) |
| > 10 µM | < 10% | C[C@@H](C(=O)Nc1cccc(OC2CCN(C(=O)CN3CCN(c4ccc5c(c4)C(=O)N(C4CCC(=O)NC4=O)C5=O)CC3)CC2)c1)[C@H]1CC[C@@H](c2ccnc3ccc(F)cc32)CC1 (stereo not given in full) |
| > 10 µM | < 10% | C[C@@H](C(=O)Nc1cccc(OC2CCN(C(=O)CCN3CCN(c4ccc5c(c4)C(=O)N(C4CCC(=O)NC4=O)C5=O)CC3)CC2)c1)[C@H]1CC[C@@H](c2ccnc3ccc(F)cc32)CC1 (stereo not given in full) |
| > 10 µM | < 10% | C[C@@H](C(=O)Nc1ccc(Cl)c(OC2CCN(C(=O)CCOCCOCCNc3ccc4c(c3)C(=O)N(C3CCC(=O)NC3=O)C4=O)CC2)c1)[C@H]1CC[C@@H](c2ccnc3ccc(F)cc32)CC1 (stereo not given in full) |
| 0.007 µM | 51% | C[C@@H](C(=O)Nc1ccc(Cl)c(OC2CCN(C(=O)CN3CCC(N4CCN(c5ccc6c(c5)C(=O)N(C5CCC(=O)NC5=O)C6=O)CC4)CC3)CC2)c1)[C@H]1CC[C@@H](c2ccnc3ccc(F)cc32)CC1 (stereo not given in full) |
| 0.008 µM | 48% | C[C@@H](C(=O)Nc1ccc(Cl)c(OC2CCN(C(=O)CN3CCC(CN4CCN(c5ccc6c(c5)C(=O)N(C5CCC(=O)NC5=O)C6=O)CC4)CC3)CC2)c1)[C@H]1CC[C@@H](c2ccnc3ccc(F)cc32)CC1 (stereo not given in full) |
| 0.34 µM | 26% | C[C@@H](C(=O)Nc1ccc(OC2CCN(C(=O)CN3CCC(CN4CCN(c5ccc6c(c5)C(=O)N(C5CCC(=O)NC5=O)C6=O)CC4)CC3)CC2)cc1)[C@H]1CC[C@@H](c2ccnc3ccc(F)cc32)CC1 (stereo not given in full) |
